This note sets out measurements from the M2OR odorant receptor database.

Positions count from the first letter of the chain named.

Holding throughout (settings): stereoisomer not certain
One assay concerns the target T1, OR5K3 (Homo sapiens) (UniProt A6NET4).
T1 sequence (whole entry): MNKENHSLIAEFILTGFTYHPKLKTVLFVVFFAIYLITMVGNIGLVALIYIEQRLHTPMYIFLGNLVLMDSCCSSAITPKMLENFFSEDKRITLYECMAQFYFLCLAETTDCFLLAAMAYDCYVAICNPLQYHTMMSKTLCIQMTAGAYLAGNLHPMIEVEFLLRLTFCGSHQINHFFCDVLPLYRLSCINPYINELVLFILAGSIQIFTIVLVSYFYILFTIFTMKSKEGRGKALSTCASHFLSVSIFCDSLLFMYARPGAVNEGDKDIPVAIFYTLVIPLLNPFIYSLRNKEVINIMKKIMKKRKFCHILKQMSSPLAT
The method, boiled down:
(§1)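 Each receptor–molecule pair is labelled responsive or non-responsive (inactive) according to whether the original authors judged the measured signal statistically different from baseline. The data were taken from the main text and supplementary material of published papers and checked for typos and inconsistencies. Assay methods differed by source, with transient luciferase assays in mammalian cell lines being common.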

A further assay has as its target T2, OR5K4 (Homo sapiens) (UniProt A6NMS3).
T2 sequence (whole entry): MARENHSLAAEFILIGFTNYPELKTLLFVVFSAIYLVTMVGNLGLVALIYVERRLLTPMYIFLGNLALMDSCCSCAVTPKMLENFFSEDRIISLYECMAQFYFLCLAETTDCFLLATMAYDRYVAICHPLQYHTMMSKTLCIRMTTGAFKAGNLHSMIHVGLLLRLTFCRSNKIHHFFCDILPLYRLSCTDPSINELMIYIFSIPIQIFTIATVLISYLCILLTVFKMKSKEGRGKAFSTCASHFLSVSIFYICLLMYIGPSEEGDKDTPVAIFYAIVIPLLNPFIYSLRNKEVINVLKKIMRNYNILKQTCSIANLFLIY
The method, boiled down: as §1

Another assay addresses T3, OR5L1 (Homo sapiens) (UniProt Q8NGL2).
T3 sequence (whole entry): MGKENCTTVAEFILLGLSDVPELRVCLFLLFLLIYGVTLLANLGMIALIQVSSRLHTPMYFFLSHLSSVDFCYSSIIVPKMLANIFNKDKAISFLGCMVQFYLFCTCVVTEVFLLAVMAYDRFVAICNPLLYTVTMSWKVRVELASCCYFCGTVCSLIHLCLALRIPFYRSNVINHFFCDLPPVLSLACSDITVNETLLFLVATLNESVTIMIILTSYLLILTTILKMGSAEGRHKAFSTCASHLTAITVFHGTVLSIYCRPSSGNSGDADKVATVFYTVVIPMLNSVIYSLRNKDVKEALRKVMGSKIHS
The method, boiled down: as §1

A further assay deals with T4, OR5L2 (Homo sapiens) (UniProt Q8NGL0).
T4 sequence (whole entry): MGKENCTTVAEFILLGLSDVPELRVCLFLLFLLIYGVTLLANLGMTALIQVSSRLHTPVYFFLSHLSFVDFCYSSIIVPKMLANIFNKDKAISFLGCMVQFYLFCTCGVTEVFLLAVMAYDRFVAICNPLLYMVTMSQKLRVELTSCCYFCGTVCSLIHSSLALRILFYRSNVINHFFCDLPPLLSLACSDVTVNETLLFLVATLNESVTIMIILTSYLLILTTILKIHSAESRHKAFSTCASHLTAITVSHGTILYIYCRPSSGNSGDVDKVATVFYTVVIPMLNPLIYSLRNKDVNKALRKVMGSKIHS
In a few lines: as §1

For a further assay, the target named is T5, OR5M1 (Homo sapiens) (UniProt Q8NGP8).
T5 sequence (whole entry): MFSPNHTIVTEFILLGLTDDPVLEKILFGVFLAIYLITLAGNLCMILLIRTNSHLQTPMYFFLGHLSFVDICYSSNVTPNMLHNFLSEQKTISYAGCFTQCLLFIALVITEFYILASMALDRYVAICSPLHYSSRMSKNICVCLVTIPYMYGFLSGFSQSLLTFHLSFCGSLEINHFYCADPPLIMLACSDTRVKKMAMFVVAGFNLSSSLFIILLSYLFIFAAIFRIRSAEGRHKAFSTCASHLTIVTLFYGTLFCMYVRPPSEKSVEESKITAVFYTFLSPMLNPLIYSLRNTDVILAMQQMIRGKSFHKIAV
The method, boiled down: as §1

The subject of another assay is T6, OR5M1 T295R M301I.
T6 sequence (whole entry): T5 sequence (whole entry) with T295R, M301I
In a few lines: as §1

A further assay has as its target T7, OR5M10 (Homo sapiens) (UniProt Q6IEU7).
T7 sequence (whole entry): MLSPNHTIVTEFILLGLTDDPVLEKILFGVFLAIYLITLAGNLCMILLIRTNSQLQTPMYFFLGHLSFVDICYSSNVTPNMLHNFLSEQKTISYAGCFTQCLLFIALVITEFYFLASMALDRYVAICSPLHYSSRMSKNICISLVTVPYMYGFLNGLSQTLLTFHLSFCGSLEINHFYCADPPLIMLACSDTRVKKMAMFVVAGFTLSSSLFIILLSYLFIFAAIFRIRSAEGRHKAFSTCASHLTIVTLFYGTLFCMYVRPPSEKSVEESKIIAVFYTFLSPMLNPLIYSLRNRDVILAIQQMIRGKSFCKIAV
In a few lines: as §1

In the next assay the target is T8, OR5M11 (Homo sapiens) (UniProt Q96RB7).
T8 sequence (whole entry): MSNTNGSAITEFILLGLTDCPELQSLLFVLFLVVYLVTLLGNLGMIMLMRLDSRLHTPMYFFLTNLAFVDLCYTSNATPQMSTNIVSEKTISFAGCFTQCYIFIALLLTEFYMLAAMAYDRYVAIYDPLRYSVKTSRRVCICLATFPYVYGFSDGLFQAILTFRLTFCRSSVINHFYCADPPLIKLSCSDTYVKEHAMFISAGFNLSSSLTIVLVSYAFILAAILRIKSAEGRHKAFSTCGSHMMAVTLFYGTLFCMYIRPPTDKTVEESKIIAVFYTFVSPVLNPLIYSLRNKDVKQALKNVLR
In a few lines:
as §1

A further assay concerns the target T9, OR5M3 (Homo sapiens) (UniProt Q8NGP4).
T9 sequence (whole entry): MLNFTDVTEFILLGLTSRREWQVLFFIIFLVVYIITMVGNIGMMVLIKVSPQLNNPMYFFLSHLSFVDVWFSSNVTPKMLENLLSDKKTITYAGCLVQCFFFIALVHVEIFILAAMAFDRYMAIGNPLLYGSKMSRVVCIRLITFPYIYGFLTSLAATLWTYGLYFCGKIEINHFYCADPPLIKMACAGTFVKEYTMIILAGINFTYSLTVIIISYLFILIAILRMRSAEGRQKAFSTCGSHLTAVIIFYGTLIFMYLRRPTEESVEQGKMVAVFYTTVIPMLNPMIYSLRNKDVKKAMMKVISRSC
The method, boiled down: as §1

For another assay, the system named is T10, OR5M3 N3Y A156T.
T10 sequence (whole entry): T9 sequence (whole entry) with N3Y, A156T
In a few lines:
as §1

The next assay has as its target T11, OR5M8 (Homo sapiens) (UniProt Q8NGP6).
T11 sequence (whole entry): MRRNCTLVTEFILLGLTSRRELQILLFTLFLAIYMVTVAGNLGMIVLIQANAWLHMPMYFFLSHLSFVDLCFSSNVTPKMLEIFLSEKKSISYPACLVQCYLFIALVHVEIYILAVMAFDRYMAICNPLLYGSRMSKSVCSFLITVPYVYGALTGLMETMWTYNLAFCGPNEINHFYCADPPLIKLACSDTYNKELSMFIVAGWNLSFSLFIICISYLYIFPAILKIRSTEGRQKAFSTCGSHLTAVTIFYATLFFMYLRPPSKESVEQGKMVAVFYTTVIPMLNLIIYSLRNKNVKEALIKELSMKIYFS
In a few lines:
as §1

For the next assay, the target named is T12, OR5M9 (Homo sapiens) (UniProt Q8NGP3).
T12 sequence (whole entry): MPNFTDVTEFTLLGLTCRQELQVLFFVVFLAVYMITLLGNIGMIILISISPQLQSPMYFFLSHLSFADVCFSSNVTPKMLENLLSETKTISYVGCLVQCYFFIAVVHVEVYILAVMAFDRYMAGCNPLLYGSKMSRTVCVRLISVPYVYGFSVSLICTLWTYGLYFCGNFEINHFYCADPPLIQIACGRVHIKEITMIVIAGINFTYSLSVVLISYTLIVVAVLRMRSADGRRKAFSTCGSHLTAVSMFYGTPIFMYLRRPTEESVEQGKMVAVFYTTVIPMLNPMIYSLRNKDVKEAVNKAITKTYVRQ
The method, boiled down:
as §1

Another assay has as its system T13, OR5MA L2F C311H.
T13 sequence (whole entry): T7 sequence (whole entry) with L2F, C311H
The method, boiled down: as §1

A further assay relates to T14, OR5MA L2F Q54H C311H.
T14 sequence (whole entry): T7 sequence (whole entry) with L2F, Q54H, C311H
In a few lines:
as §1

The target of another assay is T15, OR5P2 (Homo sapiens) (UniProt Q8WZ92).
T15 sequence (whole entry): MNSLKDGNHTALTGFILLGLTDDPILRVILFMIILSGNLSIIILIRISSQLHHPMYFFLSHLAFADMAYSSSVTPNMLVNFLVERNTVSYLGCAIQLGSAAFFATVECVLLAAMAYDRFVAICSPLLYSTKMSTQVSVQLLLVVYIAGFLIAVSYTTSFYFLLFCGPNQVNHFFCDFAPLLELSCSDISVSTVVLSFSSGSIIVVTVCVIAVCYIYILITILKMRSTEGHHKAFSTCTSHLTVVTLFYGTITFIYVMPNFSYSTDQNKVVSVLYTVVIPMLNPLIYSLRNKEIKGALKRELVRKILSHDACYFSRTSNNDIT
The method, boiled down: as §1

In another assay the target is T16, OR5P3 (Homo sapiens) (UniProt Q8WZ94).
T16 sequence (whole entry): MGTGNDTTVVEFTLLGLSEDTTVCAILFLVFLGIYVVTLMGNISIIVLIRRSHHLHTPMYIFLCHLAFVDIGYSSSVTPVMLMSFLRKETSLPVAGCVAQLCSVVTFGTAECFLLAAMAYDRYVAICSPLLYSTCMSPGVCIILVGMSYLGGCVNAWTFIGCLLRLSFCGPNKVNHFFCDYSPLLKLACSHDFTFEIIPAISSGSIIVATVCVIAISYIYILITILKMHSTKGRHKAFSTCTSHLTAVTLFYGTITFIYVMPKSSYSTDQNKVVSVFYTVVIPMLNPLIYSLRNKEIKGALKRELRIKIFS
In a few lines:
as §1

Another assay deals with T17, OR5P3 L301R.
T17 sequence (whole entry): T16 sequence (whole entry) with L301R
In a few lines:
as §1

The next assay concerns T18, OR5R1 C122R S128G F184L.
T18 sequence (whole entry): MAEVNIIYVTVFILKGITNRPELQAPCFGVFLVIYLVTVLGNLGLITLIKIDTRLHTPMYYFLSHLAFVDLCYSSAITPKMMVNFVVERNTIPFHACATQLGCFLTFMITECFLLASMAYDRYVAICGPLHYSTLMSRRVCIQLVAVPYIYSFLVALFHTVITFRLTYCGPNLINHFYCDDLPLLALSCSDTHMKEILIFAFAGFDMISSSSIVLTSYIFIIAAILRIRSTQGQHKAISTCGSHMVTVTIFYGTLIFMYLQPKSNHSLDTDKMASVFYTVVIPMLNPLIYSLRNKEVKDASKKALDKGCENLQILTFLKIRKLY
In a few lines:
as §1

For a further assay, the target named is T19, OR5T1 (Homo sapiens) (UniProt Q8NG75).
T19 sequence (whole entry): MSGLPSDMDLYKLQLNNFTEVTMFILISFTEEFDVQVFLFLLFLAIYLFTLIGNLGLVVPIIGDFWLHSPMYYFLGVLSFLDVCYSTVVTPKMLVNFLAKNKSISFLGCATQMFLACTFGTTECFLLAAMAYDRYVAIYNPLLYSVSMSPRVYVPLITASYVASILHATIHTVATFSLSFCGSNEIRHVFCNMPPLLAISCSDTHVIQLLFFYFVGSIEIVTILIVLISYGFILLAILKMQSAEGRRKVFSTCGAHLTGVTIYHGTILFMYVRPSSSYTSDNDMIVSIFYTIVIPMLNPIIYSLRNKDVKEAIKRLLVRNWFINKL
The method, boiled down:
as §1

A further assay deals with T20, OR5T2 (Homo sapiens) (UniProt Q8NGG2).
T20 sequence (whole entry): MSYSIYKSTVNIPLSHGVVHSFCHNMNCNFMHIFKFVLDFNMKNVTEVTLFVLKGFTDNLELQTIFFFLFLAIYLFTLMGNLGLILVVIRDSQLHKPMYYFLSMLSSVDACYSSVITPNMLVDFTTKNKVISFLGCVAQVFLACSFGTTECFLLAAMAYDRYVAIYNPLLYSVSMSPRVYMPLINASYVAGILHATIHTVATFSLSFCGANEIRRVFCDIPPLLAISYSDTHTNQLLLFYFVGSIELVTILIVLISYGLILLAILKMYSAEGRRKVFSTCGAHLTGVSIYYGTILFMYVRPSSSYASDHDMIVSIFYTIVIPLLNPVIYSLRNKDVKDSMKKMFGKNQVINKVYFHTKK
In a few lines: as §1
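Note: active if original authors judged signal statistically different from baseline.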

As for `CC(=O)c1nccnc1C`, the “odorant receptor agonist call” value with OR5K3 (Homo sapiens) and with OR5K4 (Homo sapiens) was “inactive” each time.
`CCC1OC(=O)C(O)=C1C` (stereo unspecified): the “odorant receptor agonist call” value in the assay with OR5K3 (Homo sapiens), in the assay with OR5K4 (Homo sapiens), with OR5L1 (Homo sapiens), in the assay with OR5L2 (Homo sapiens), with OR5M1 (Homo sapiens) and in the assay with OR5M1 T295R M301I was “inactive” each time. Besides, the “odorant receptor agonist call” value in the assay with OR5M10 (Homo sapiens), with OR5M11 (Homo sapiens), in the assay with OR5M3 (Homo sapiens), with OR5M3 N3Y A156T, in the assay with OR5M8 (Homo sapiens) and with OR5M9 (Homo sapiens) was “inactive” in each case. Moreover, the “odorant receptor agonist call” value in the assay on OR5MA L2F C311H, in the assay on OR5MA L2F Q54H C311H, with OR5P2 (Homo sapiens), with OR5P3 (Homo sapiens), in the assay on OR5P3 L301R and in the assay with OR5R1 C122R S128G F184L was “inactive” in each case. The “odorant receptor agonist call” value in the assay with OR5T1 (Homo sapiens) and with OR5T2 (Homo sapiens) was “inactive” throughout.
Turning to `CCCCC(S)C(C)CO` (stereo unspecified), the “odorant receptor agonist call” value in the assay with OR5K3 (Homo sapiens), in the assay with OR5K4 (Homo sapiens), in the assay with OR5L1 (Homo sapiens), in the assay with OR5L2 (Homo sapiens), with OR5M1 (Homo sapiens) and with OR5M10 (Homo sapiens) was “inactive” in each case. Further, the “odorant receptor agonist call” value in the assay with OR5M3 (Homo sapiens), with OR5M8 (Homo sapiens), with OR5M9 (Homo sapiens), with OR5P2 (Homo sapiens), with OR5P3 (Homo sapiens) and with OR5T1 (Homo sapiens) was “inactive” each time. In the assay with OR5T2 (Homo sapiens), the “odorant receptor agonist call” value is “inactive”. Besides, the “odorant receptor agonist call” value in the assay with OR5M11 (Homo sapiens) was “active”.
